Measured values pooled from the literature.
Compare with care: the assays were run in different laboratories.
IDE: Insulin-degrading enzyme (IDE, Homo sapiens, UniProt P14735)
Tumor necrosis factor receptor superfamily member 9: Tumor necrosis factor receptor superfamily member 9 (Homo sapiens, UniProt Q07011)
CSF1R: Macrophage colony-stimulating factor 1 receptor (CSF1R, Homo sapiens, UniProt P07333)

Structure (SMILES) | target | test | conditions | quantity | value
Nc1nc2c(ncn2[C@@H]2O[C@H](COP(=O)(O)OP(=O)(O)OP(=O)(O)OC[C@H]3O[C@@H](n4cnc5c(=O)[nH]c(N)nc54)[C@H](O)[C@@H]3O)[C@@H](O)[C@H]2O)c(=O)[nH]1 | Gem-associated protein 5 (Homo sapiens, UniProt Q8TEQ6) | binding, ITC | – | Kd | 140000 nM
c1cncc(-c2cccc(Nc3nccc(NC4CCCCC4)n3)c2)c1 | Tyrosine-protein kinase JAK3, JH1 (JAK3, Homo sapiens, UniProt P52333) | binding, competition with immobilised ligand | – | Kd | 1300 nM
CC(C)C[C@H](NC(=O)[C@H](Cc1ccccc1)NC(=O)[C@H](Cc1ccc(O)cc1)NC(=O)CNC(=O)[C@H](CCCNC(=N)N)NC(=O)[C@H](CO)NC(=O)[C@H](CCC(N)=O)NC(=O)[C@H](CO)NC(=O)[C@H](C)NC(=O)[C@H](Cc1ccccc1)NC(=O)[C@@H]1CCCN1C(=O)[C@H](CO)NC(=O)[C@H](CCC(N)=O)NC(=O)[C@H](Cc1ccccc1)NC(=O)[C@H](CCC(=O)O)NC(=O)[C@H](CCC(=O)O)NC(=O)[C@H](CC(=O)O)NC(=O)[C@@H](NC(=O)[C@H](CCCNC(=N)N)NC(=O)[C@@H](N)Cc1ccccc1)C(C)C)C(=O)N[C@@H](Cc1ccccc1)C(=O)N[C@@H](CCCNC(=N)N)C(=O)N1CCC[C@H]1C(=O)N[C@@H](CCCNC(=N)N)C(=O)N[C@@H](CC(N)=O)C(N)=O | Neuromedin-U receptor 2 (NMUR2, Homo sapiens, UniProt Q9GZQ4) | inositol phosphate, agonist | – | EC50 | 0.166 nM
Cc1cc2nc3c(=O)[nH]c(=O)nc-3n(C[C@H](O)[C@H](O)[C@H](O)COP(=O)(O)OP(=O)(O)OC[C@H]3O[C@@H](n4cnc5c(N)ncnc54)[C@H](O)[C@@H]3O)c2cc1C | Heterogeneous nuclear ribonucleoprotein H3 (Homo sapiens, UniProt P31942) | binding | lysate | Kd | 19 nM
Cc1cnc(-c2ccc(-c3ccc(NC(=O)Nc4c(F)cc(F)cc4F)cc3F)c3c2C(=O)NC3)[nH]1 | Myosin-IIIa (MYO3A, Homo sapiens, UniProt Q8NEV4) | binding, competition with immobilised ligand | – | Kd | 13 nM
CCCCCCN(CC(=O)O)CC(=O)N[C@@H](Cc1c[nH]cn1)C(=O)OC | IDE | enzyme activity, inhibitor, fluorescence | – | IC50 | 400 nM
CCCC[C@@H]1NC(=O)[C@H](Cc2ccc(O)cc2)NC(=O)[C@@H]2CCCN2C(=O)[C@H](CC(=O)O)NC(=O)[C@H](C)NC(=O)[C@H](Cc2ccccc2)NC(=O)[C@@H]2CSCCC(=O)N3CN(CN(C3)C(=O)CCSC[C@@H](C(=O)N[C@@H](CNC(=O)Cn3cc(CCC(=O)NCCC(=O)N(C)CC(=O)N(C)CC(=O)N(C)CC(=O)N(C)CC(=O)N(C)CC(=O)N(C)CC(=O)N(C)CC(=O)N(C)CC(=O)N(C)CC(=O)N(C)CC(=O)N[C@H]4CSCCC(=O)N5CN6CN(C5)C(=O)CCSC[C@H](NC(=O)[C@@H](CC(=O)O)NC(=O)[C@H](Cc5cccc7ccccc57)NC(=O)[C@@H]5CCCN5C4=O)C(=O)N[C@@H](CCSC)C(=O)N[C@@H](CCCCNC(=N)N)C(=O)N[C@@H](CC(=O)O)C(=O)N[C@@H](Cc4c[nH]c5ccccc45)C(=O)N[C@@H](CO)C(=O)N[C@@H]([C@@H](C)O)C(=O)N4CCC[C@H]4C(=O)N4C[C@H](O)C[C@H]4C(=O)N[C@@H](Cc4c[nH]c5ccccc45)C(=O)N[C@H](C(N)=O)CSCCC6=O)nn3)C(N)=O)NC1=O)C(=O)CCSC[C@H](NC(C)=O)C(=O)N[C@@H](CC(C)(C)C)C(=O)N1CCC[C@H]1C(=O)N[C@@H](CCC(=O)O)C(=O)N[C@H](C)C(=O)N1CCC[C@H]1C(=O)N[C@@H](Cc1ccc(O)cc1)C(=O)N2 | Tumor necrosis factor receptor superfamily member 9 | binding, SPR | – | Kd | 4.9 nM
CNC(=O)c1cc2c(Oc3ccc(NC(=O)C4(C(=O)Nc5ccc(F)cc5)CC4)cc3)ccnc2cc1OC | CSF1R | enzyme activity, inhibitor, radiometric | – | IC50 | 11 nM
CC/C=C\C/C=C\C/C=C\C/C=C\C/C=C\C/C=C\CCC(=O)O | Nuclear receptor subfamily 4 group A member 2 (Homo sapiens, UniProt P43354) | binding | – | Kd | 30000 nM
COC(=O)[C@H](Cc1c[nH]cn1)NC(=O)CN(CC(=O)O)Cc1ccc(C)cc1 | IDE | enzyme activity, inhibitor, fluorescence | – | IC50 | 1700 nM
Cc1cc(Nc2cc3ncccc3c(N[C@@H]3C[C@H]4CC[C@@H](C3)N4CCC#N)n2)n[nH]1 | CSF1R | binding, competition with immobilised ligand | – | Kd | 1100 nM
COC(=O)[C@H](Cc1c[nH]cn1)NC(=O)CN(CC(=O)O)Cc1ccc2ccccc2c1 | IDE | enzyme activity, inhibitor, fluorescence | – | IC50 | 1200 nM
CCCC[C@@H]1NC(=O)[C@H](Cc2ccc(O)cc2)NC(=O)[C@@H]2CCCN2C(=O)[C@H](CC(=O)O)NC(=O)[C@H](C)NC(=O)[C@H](Cc2ccccc2)NC(=O)[C@@H]2CSCCC(=O)N3CN(CN(C3)C(=O)CCSC[C@@H](C(=O)N[C@@H](CNC(=O)CCc3cn(CCOCCOCCOCCOCCOCCOCCOCCOCCOCCOCCOCCOCCC(=O)NCCC(=O)N(C)CC(=O)N(C)CC(=O)N(C)CC(=O)N(C)CC(=O)N(C)CC(=O)N(C)CC(=O)N(C)CC(=O)N(C)CC(=O)N(C)CC(=O)N(C)CC(=O)NCCCC[C@@H]4NC(=O)[C@H](Cc5cccc6ccccc56)NC(=O)[C@@H]5CCCN5C(=O)[C@@H](NC(C)=O)CSCCC(=O)N5CN6CN(C5)C(=O)CCSC[C@H](NC4=O)C(=O)N[C@@H](CCSC)C(=O)N[C@@H](CCCCNC(=N)N)C(=O)N[C@@H](CC(=O)O)C(=O)N[C@@H](Cc4c[nH]c5ccccc45)C(=O)N[C@@H](CO)C(=O)N[C@@H]([C@@H](C)O)C(=O)N4CCC[C@H]4C(=O)N4C[C@H](O)C[C@H]4C(=O)N[C@@H](Cc4c[nH]c5ccccc45)C(=O)N[C@H](C(N)=O)CSCCC6=O)nn3)C(N)=O)NC1=O)C(=O)CCSC[C@H](NC(C)=O)C(=O)N[C@@H](CC(C)(C)C)C(=O)N1CCC[C@H]1C(=O)N[C@@H](CCC(=O)O)C(=O)N[C@H](C)C(=O)N1CCC[C@H]1C(=O)N[C@@H](Cc1ccc(O)cc1)C(=O)N2 | Tumor necrosis factor receptor superfamily member 9 | binding, SPR | – | Kd | 5.1 nM
COc1ccc(OC(=O)N(CC(=O)O)Cc2ccc(OCCc3nc(-c4ccccc4)oc3C)cc2)cc1 | Peroxisome proliferator-activated receptor alpha (PPARA, Homo sapiens, UniProt Q07869) | reporter gene, agonist, luciferase | – | EC50 | 6500 nM
CCCC[C@@H]1NC(=O)[C@H](Cc2ccc(O)cc2)NC(=O)[C@@H]2CCCN2C(=O)[C@H](CC(=O)O)NC(=O)[C@H](C)NC(=O)[C@H](Cc2ccccc2)NC(=O)[C@@H]2CSCCC(=O)N3CN(CN(C3)C(=O)CCSC[C@@H](C(=O)N[C@@H](CNC(=O)CCc3cn(CC(=O)N[C@H]4CSCCC(=O)N5CN6CN(C5)C(=O)CCSC[C@H](NC(=O)[C@@H](CC(=O)O)NC(=O)[C@H](Cc5cccc7ccccc57)NC(=O)[C@@H]5CCCN5C4=O)C(=O)N[C@@H](CCSC)C(=O)N[C@@H](CCCCNC(=N)N)C(=O)N[C@@H](CC(=O)O)C(=O)N[C@@H](Cc4c[nH]c5ccccc45)C(=O)N[C@@H](CO)C(=O)N[C@@H]([C@@H](C)O)C(=O)N4CCC[C@H]4C(=O)N4C[C@H](O)C[C@H]4C(=O)N[C@@H](Cc4c[nH]c5ccccc45)C(=O)N[C@H](C(N)=O)CSCCC6=O)nn3)C(N)=O)NC1=O)C(=O)CCSC[C@H](NC(C)=O)C(=O)N[C@@H](CC(C)(C)C)C(=O)N1CCC[C@H]1C(=O)N[C@@H](CCC(=O)O)C(=O)N[C@H](C)C(=O)N1CCC[C@H]1C(=O)N[C@@H](Cc1ccc(O)cc1)C(=O)N2 | Tumor necrosis factor receptor superfamily member 9 | binding, SPR | – | Kd | 3.5 nM
CC(C)COC(=O)[C@H](Cc1cnc[nH]1)NC(=O)CN(CC(=O)O)Cc1ccccc1 | IDE | enzyme activity, inhibitor, fluorescence | – | IC50 | 600 nM
